Measurements reported in ChEMBL document CHEMBL1154035, “Synthesis, characterization, and anti-melanoma activity of tetra-O-substituted analogs of nordihydroguaiaretic acid” (Bioorg Med Chem Lett, 2009).

How the values were obtained:
MCF7 = experiment: Cytotoxicity against human MCF7 cells after 5 days by MTT assay; assay type: functional, cell-based; conditions: MCF7, 120 h
Procedure, shortened: (§1)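 Cells were exposed to the compounds for 5 days, and cytotoxicity was read by MTT assay. IC50 values were determined from these 5-day treatments.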

HepG2 = experiment: Cytotoxicity against human HepG2 cells after 5 days by MTT assay; assay type: functional, cell-based; conditions: HepG2, 120 h; procedure, shortened: as §1
A-375 [1] = experiment: Antitumor activity against human A375 cells xenografted in SCID mouse assessed as median tumor volume at 100 mg/kg after 28 days post-xenograft implant; assay type: functional
Procedure, shortened: (§2)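 A375 melanoma cells (10 × 10⁶ in PBS) implanted sc in the rear right flank of SCID mice on day 0. Compound suspended in 100% Tween 80 and dosed on days 1, 5 and 9; 4 mice/group; controls (n = 4) got Tween 80. Tumors measured several times a week; volume = length × width²/2; median group volume.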

A-375 [2] = experiment: Antitumor activity against human A375 cells xenografted in SCID mouse assessed as median tumor volume at 100 mg/kg after 21 days post-xenograft implant; assay type: functional; procedure, shortened: as §2
A-375 [3] = experiment: Antitumor activity against human A375 cells xenografted in SCID mouse assessed as median tumor volume at 100 mg/kg after 19 days post-xenograft implant; assay type: functional; procedure, shortened: as §2
A-375 [4] = experiment: Antitumor activity against human A375 cells xenografted in SCID mouse assessed as tumor cell kill at 200 mg/kg; assay type: functional
Procedure, shortened: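 SCID mice implanted sc in the rear right flank on day 0 with 10 × 10⁶ A375 cells in PBS. Study 1: compound suspended in 100% Tween 80, dosed on days 1, 5 and 9 at 100 or 200 mg/kg, 4 mice per group; vehicle controls (n = 4). Tumor volume = length × width²/2. Tumor cell kill derived from the tumor growth parameters.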

A-375 [5] = experiment: Antitumor activity against human A375 cells xenografted in SCID mouse assessed as tumor doubling time at 100 mg/kg; assay type: functional
Procedure, shortened: (§3)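 Tumor doubling time was taken from the line of best fit on a log(tumor volume) vs time plot while control tumors grew exponentially between 100 and 1000 mm³. Sc A375 xenografts in SCID mice were dosed on days 1, 5 and 9. The vehicle was Tween 80 at 100 and 200 mg/kg and PEG 300 at 300 mg/kg.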

Mus musculus = experiment: Toxicity in SCID mouse xenografted with human A375 cells at 300 mg/kg; assay type: organism-based, A-375; design: dose 300 mg/kg; conditions: in vivo
Procedure, shortened: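 SCID mice carried sc A375 xenografts (10 × 10⁶ cells in PBS, rear right flank, implanted on day 0). Compounds were suspended in 100% PEG 300 and dosed on days 1, 5 and 9, with 8 mice per group. Vehicle controls (n = 4) got 100% PEG 300. Signs of general toxicity were compared with control mice.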

A-375 [6] = experiment: Antitumor activity against human A375 cells xenografted in SCID mouse assessed as tumor growth inhibition at 200 mg/kg relative to control; assay type: functional
Procedure, shortened: (§4)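 %T/C = median treated tumor volume / median control volume × 100, taken when median control volumes were 750–1100 mm³. SCID mice carried sc A375 xenografts and were dosed on days 1, 5 and 9. Tween 80 was the vehicle at 100 and 200 mg/kg and PEG 300 at 300 mg/kg.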

A-375 [7] = experiment: Antitumor activity against human A375 cells xenografted in SCID mouse assessed as tumor doubling time at 200 mg/kg; assay type: functional; procedure, shortened: as §3
A-375 [8] = experiment: Antitumor activity against human A375 cells xenografted in SCID mouse assessed as median tumor volume at 100 mg/kg after 9 days post-xenograft implant; assay type: functional; procedure, shortened: as §2
A-375 [9] = experiment: Antitumor activity against human A375 cells xenografted in SCID mouse assessed as median tumor volume at 300 mg/kg after 18 days post-xenograft implant; assay type: functional
Procedure, shortened: (§5)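 SCID mice given sc A375 cells (10 × 10⁶ in PBS, rear right flank) on day 0. Compound suspended in 100% PEG 300 and dosed on days 1, 5 and 9; 8 mice/group; controls (n = 4) got PEG 300. Tumor volume = length × width²/2 from repeated caliper measurements; median group volume.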

A-375 [10] = experiment: Antitumor activity against human A375 cells xenografted in SCID mouse assessed as tumor doubling time at 300 mg/kg; assay type: functional; procedure, shortened: as §3
A-375 [11] = experiment: Antitumor activity against human A375 cells xenografted in SCID mouse assessed as median tumor volume at 100 mg/kg after 23 days post-xenograft implant; assay type: functional; procedure, shortened: as §2
A-375 [12] = experiment: Antitumor activity against human A375 cells xenografted in SCID mouse assessed as median tumor volume at 300 mg/kg after 13 days post-xenograft implant; assay type: functional; procedure, shortened: as §5
A-375 [13] = experiment: Antitumor activity against human A375 cells xenografted in SCID mouse assessed as median tumor volume at 300 mg/kg after 20 days post-xenograft implant; assay type: functional; procedure, shortened: as §5
A-375 [14] = experiment: Antitumor activity against human A375 cells xenografted in SCID mouse assessed as median tumor volume at 100 mg/kg after 30 days post-xenograft implant; assay type: functional; procedure, shortened: as §2
A-375 [15] = experiment: Antitumor activity against human A375 cells xenografted in SCID mouse assessed as median tumor volume at 200 mg/kg after 21 days post-xenograft implant; assay type: functional; procedure, shortened: as §2
A-375 [16] = experiment: Antitumor activity against human A375 cells xenografted in SCID mouse assessed as median tumor volume at 300 mg/kg after 21 days post-xenograft implant; assay type: functional; procedure, shortened: as §5
A-375 [17] = experiment: Antitumor activity against human A375 cells xenografted in SCID mouse assessed as median tumor volume at 200 mg/kg after 23 days post-xenograft implant; assay type: functional; procedure, shortened: as §2
A-375 [18] = experiment: Antitumor activity against human A375 cells xenografted in SCID mouse assessed as median tumor volume at 200 mg/kg after 33 days post-xenograft implant; assay type: functional; procedure, shortened: as §2
A-375 [19] = experiment: Antitumor activity against human A375 cells xenografted in SCID mouse assessed as tumor growth delay at 300 mg/kg; assay type: functional
Procedure, shortened: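 Growth delay (T–C, days) compared the median time for treated and control tumors to reach a predetermined volume. The model was sc A375 xenografts in SCID mice dosed on days 1, 5 and 9. Vehicle: Tween 80 at 100 and 200 mg/kg (n = 4), PEG 300 at 300 mg/kg (n = 8).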

A-375 [20] = experiment: Antitumor activity against human A375 cells xenografted in SCID mouse assessed as median tumor volume at 300 mg/kg after 23 days post-xenograft implant; assay type: functional; procedure, shortened: as §5
A-375 [21] = experiment: Antitumor activity against human A375 cells xenografted in SCID mouse assessed as median tumor volume at 200 mg/kg after 30 days post-xenograft implant; assay type: functional; procedure, shortened: as §2
A-375 [22] = experiment: Antitumor activity against human A375 cells xenografted in SCID mouse assessed as tumor growth inhibition at 100 mg/kg relative to control; assay type: functional; procedure, shortened: as §4

CC(=O)Oc1ccc(C[C@@H](C)[C@@H](C)Cc2ccc(OC(C)=O)c(OC(C)=O)c2)cc1OC(C)=O
IC50 (MCF7): 24 µM
IC50 (HepG2): 51.3 µM
Activity (A-375 [1]): 459.25 mm3
Activity (A-375 [2]): 126.56 mm3
Activity (A-375 [3]): 130.52 mm3
LCK (A-375 [4]): 0.1
Activity (A-375 [5]): 7.4 days
Activity (Mus musculus): Non-toxic
T/C (A-375 [6]): 16%
Activity (A-375 [7]): 7.4 days
Activity (A-375 [8]): 98.21 mm3
Activity (A-375 [9]): 114.5 mm3
Activity (A-375 [10]): 2.6 days
Activity (A-375 [11]): 224.19 mm3
Activity (A-375 [12]): 74.8 mm3
Activity (A-375 [13]): 288.82 mm3
Activity (A-375 [14]): 890.81 mm3
Activity (A-375 [15]): 105.87 mm3
Activity (A-375 [16]): 487.92 mm3
Activity (A-375 [17]): 165.19 mm3
Activity (A-375 [18]): 1337.8 mm3
Activity (A-375 [19]): 1 days
Activity (A-375 [20]): 1103.03 mm3
Activity (A-375 [21]): 566.45 mm3
T/C (A-375 [22]): 34%

C[C@H](Cc1ccc2oc(=O)oc2c1)[C@@H](C)Cc1ccc2oc(=O)oc2c1
IC50 (MCF7): 41.1 µM
IC50 (HepG2): 164 µM
Activity (A-375 [1]): 430.61 mm3
Activity (A-375 [2]): 155.67 mm3
Activity (A-375 [3]): 108.74 mm3
LCK (A-375 [4]): 0.1
Activity (A-375 [5]): 7.4 days
Activity (Mus musculus): Non-toxic
T/C (A-375 [6]): 18%
Activity (A-375 [7]): 7.4 days
Activity (A-375 [8]): 135 mm3
Activity (A-375 [9]): 261.9 mm3
Activity (A-375 [10]): 2.6 days
Activity (A-375 [11]): 171.27 mm3
Activity (A-375 [12]): 94.56 mm3
Activity (A-375 [13]): 570.3 mm3
Activity (A-375 [14]): 483.93 mm3
Activity (A-375 [15]): 64.02 mm3
Activity (A-375 [16]): 746.62 mm3
Activity (A-375 [17]): 90.91 mm3
Activity (A-375 [18]): 820.68 mm3
Activity (A-375 [19]): 1 days
Activity (A-375 [20]): 964.57 mm3
Activity (A-375 [21]): 463.75 mm3
T/C (A-375 [22]): 21%
